Converted amounts (≈) assume the structure as drawn. The source made the active and inactive calls. The calls are words filed in the database; no cut-off is given here.
Columns and labels:
[1] = Drug metabolism in mouse liver microsomes at 1 uM after 15 mins by LC-MS/MS analysis; format: ADME, microsome; conditions: read-out: Drug metabolism
Outline: (§1)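 Compound incubated 15 min with human or mouse liver microsomes; stability expressed as percent turnover (metabolised) at 15 min.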

[2] = target: Core antigen (Hepatitis B virus) (UniProt Q03732); assay: Induction of HBV Maleimidyl BoDIPY-FL-labeled capsid Cp*150 mutant aggregation incubated for 30 mins measured every 10 secs for 30 mins by fluorescence quenching assay
[3] = Cytotoxicity against human HepG2 cells after 4 days by resazurin assay; format: cell-based
Hepatitis B virus [4] = assay: Induction of HBV capsid core protein CP149 aggregation assessed as ratio between area under the curve for observed amount of core dimer and area under the curve for aggregated core protein at 20 uM after 24 hrs by size exclusion chromatographic analysis
Outline: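 Recombinant HBV core assembly domain (aa 1–149, Cp149) was incubated with compound at 20 µM for 24 h, with a no-compound control run in parallel. Size exclusion chromatography gave the ratio of Cp149 dimer AUC to aggregated Cp149 AUC.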

[5] = Kinetic solubility of the compound at pH 7.4 after 4 hrs by UPLC-UV analysis; format: physicochemical; conditions: buffer, read-out: Kinetic_solubility
[6] = Drug metabolism in human liver microsomes at 1 uM after 15 mins by LC-MS/MS analysis; format: ADME, microsome; conditions: read-out: Drug metabolism; outline: as §1
Hepatitis B virus [7] = assay: Antiviral activity against Hepatitis B virus infected in human HepG2.117 cells assessed as inhibition of viral DNA level after 3 days by real time PCR; format: functional, organism-based; conditions: HepG2.117, 72 h
HBV genotype D = assay: Antiviral activity against HBV genotype D infected in human HepG2.2.15 cells assessed as inhibition of viral DNA level treated twice for 3 days measured after 6 days by real time PCR; format: functional, organism-based; conditions: Hepatitis B virus
[8] = Cytotoxicity against human HepG2 cells after 4 to 6 days by resazurin assay; format: cell-based; conditions: HepG2 cells

Core antigen (Hepatitis B virus), sequence (Q03732 as listed by the source): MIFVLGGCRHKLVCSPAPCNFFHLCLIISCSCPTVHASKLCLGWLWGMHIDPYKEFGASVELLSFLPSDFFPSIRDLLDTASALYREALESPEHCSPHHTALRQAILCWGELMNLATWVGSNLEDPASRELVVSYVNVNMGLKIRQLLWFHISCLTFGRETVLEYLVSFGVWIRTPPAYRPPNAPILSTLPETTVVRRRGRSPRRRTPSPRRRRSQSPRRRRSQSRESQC

Structure (SMILES)	metabolised at 0.25 h, 1 µM [1] [%]	Activity [2]	CC50 at 96 h [3] [µM]	Ratio (Hepatitis B virus [4])	solubility kinetic at 4 h [5] [µM]	metabolised at 0.25 h, 1 µM [6] [%]	EC50 (Hepatitis B virus [7]) [µM]	EC50 (HBV genotype D) [µM]	CC50 [8] [µM]
O=C(Nc1nccs1)c1cc(S(=O)(=O)NC2CCCCC2)ccc1F	100	inactive	> 25	9.7	> 100	85	> 25	29.3	
CCc1cc(NC(=O)c2cccc(S(=O)(=O)NC(C)C)c2)ccc1F	88				15 (≈ 5.47 µg/mL)	31	2.59	0.31	28.5
Cc1cc(F)cc(NC(=O)c2cccc(S(=O)(=O)NC3CCCC3)c2)c1	100	Active	> 23		11 (≈ 4.14 µg/mL)	74	1.51	0.11	
O=C(Nc1ccc2ccccc2c1)c1cc(S(=O)(=O)NC2CCCCC2)ccc1F	56	inactive	13	7.5	< 0.2	36	> 25	12.7	
COc1cc(NC(=O)c2cccc(S(=O)(=O)N[C@H]3CCOC3)c2)ccc1F	35				> 100	20	2.66	2.33	> 25
Cc1c(F)ccc(NC(=O)c2cccc(S(=O)(=O)NC3(C)COC3)c2)c1C	77				> 100	0	1.65	2.74	> 25
O=C(Nc1ccc(F)c(F)c1)c1cccc(S(=O)(=O)N[C@H]2CCOC2)c1	42				> 100	5	0.51	0.38	> 50
Cc1cc(NC(=O)c2cccc(S(=O)(=O)NC3(C)COC3)c2)c(C)cc1F	78				> 100	1	1.91	3.06	> 25
O=C(Nc1cccnc1)c1cc(S(=O)(=O)NC2CCCCC2)ccc1F	99	inactive	> 25	9.8	> 100	57	24.8		
O=C(Nc1ccc(F)c(F)c1)c1cccc(S(=O)(=O)NC2CCCC2)c1	86	Active	> 25		46 (≈ 17.5 µg/mL)	45	0.36	0.093	
Cc1cc(NC(=O)c2cccc(S(=O)(=O)N[C@H]3CCOC3)c2)c(F)cc1F	69				> 100	17	3.3	2.22	> 25
CC(C)NS(=O)(=O)c1cccc(C(=O)Nc2ccc(F)c(C3CC3)c2)c1	61				31 (≈ 11.7 µg/mL)	27	0.91	0.32	35.2
CN1CCN(S(=O)(=O)c2cccc(C(=O)Nc3ccc(F)cc3)c2)CC1	84	Active	> 100	6.3	> 100	53	11.1	26.5	
CN(C(=O)c1cccc(S(=O)(=O)NC2CCCC2)c1)c1ccc(F)cc1	100	inactive	> 25		> 100	100	> 25	89.6	
Cc1cc(NC(=O)c2cccc(S(=O)(=O)NC3CCCC3)c2)ccc1F	97	Active	48.2	0.02	33 (≈ 12.4 µg/mL)	66	0.42	0.1	
O=C(Nc1ccncc1)c1cc(S(=O)(=O)NC2CCCCC2)ccc1F	75	inactive	> 25	6	> 100	68	16.3	5.3	
O=C(Nc1cccc(S(=O)(=O)NC2CCCCC2)c1)c1ccccc1	100		> 25	7	10 (≈ 3.58 µg/mL)	99	> 25	9.6	
CC1(NS(=O)(=O)c2cccc(C(=O)Nc3ccc(F)cc3)c2)COC1	29		> 100	0.5	> 100	3	0.93	0.96	
CC(=O)N1CCN(S(=O)(=O)c2cccc(C(=O)Nc3ccc(F)cc3)c2)CC1	52		> 100	0.9	86 (≈ 34.9 µg/mL)	19	6.3	7.1	
O=C(Nc1ccc(F)cc1)c1cccc(S(=O)(=O)NC2COC2)c1	21		> 100	0.8	> 100	14	3.05	2.1	
O=C(Nc1ccc(F)cc1)c1cccc(NS(=O)(=O)C2CCCCC2)c1	91		33.6	0.3	86 (≈ 32.4 µg/mL)	46	2.2	1.1	
O=C(Nc1cccc2ccccc12)c1cc(S(=O)(=O)NC2CCCCC2)ccc1F	100	inactive	> 25		12 (≈ 5.12 µg/mL)	94	> 25	15.6	
CN(C)S(=O)(=O)c1cccc(C(=O)Nc2ccc(F)cc2)c1	89		> 100	1.4	43 (≈ 13.9 µg/mL)	50	2.99	5.02	
O=C(Nc1cc(F)cc(F)c1)c1cccc(S(=O)(=O)NC2CCCC2)c1	100	Active	> 25		28 (≈ 10.7 µg/mL)	79	0.78	0.28	
O=S(=O)(NC1CCCCC1)c1ccc(F)c(-c2ncc(-c3ccccc3)[nH]2)c1	99		19.2	10.2	3 (≈ 1.2 µg/mL)	75	23.3	1.7	
